# Assay outcomes deposited in PubChem by Sanford-Burnham Center for Chemical Genomics.
# 697 NFkB inh = inhibitors of PMA/ionomycin-induced NF-kB reporter, 697 cells, primary screen, B-cell NF-kB inhibitor project, cell-based, luminescence, uHTS | 697 B-cell NF-kB luciferase reporter, 16 h | inhibition, % at 4 µM | 0.33% of 330,000 active | AID 435022, 2010; in the data active means inhibition above about 35%
# iPSC survival up = enhancers of single-cell hiPSC survival, primary screen, ATPlite luminescence. 100% = ROCK inhibitor wells, 0% = DMSO. survival enhancement, % at 20 µM. 0.044% of 360,000 active; in the data active means survival enhancement above about 18%;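 further: cells exposed to compounds for 16 hours before the ATP read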
# Hep lipid drop = inhibitors of hepatocyte lipid droplet formation, primary screen, imaging, high-throughput imaging, BODIPY stain; AML12 mouse hepatocytes, oleate lipid droplets; inhibition, % at 6.5 µM; 0.4% of 240,000 active; AID 1656, 2009;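 active means lipid droplet intensity inhibited by at least 50%, with more than 500 cells counted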
#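 Assay system: AML12 hepatocytes (mouse); Probe or stimulus: oleic acid at 100 µM to induce lipid droplet formation; Dosing: compound at 6.5 µM only; Schedule: compound with oleate, overnight; Detection: fluorescence imaging, 20x objective, two fields per well; Measure: % inhibition of lipid droplet signal.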
# Jurkat NFkB inh = inhibitors of induced NF-kB luciferase reporter, primary screen, TCR NF-kB activation inhibitor project, cell-based, luminescence, uHTS; inhibition, % at 4 µM; 0.53% of 330,000 active; Jurkat, PMA/ionomycin-induced NF-kB luciferase reporter; in the data active means inhibition above about 50%
# Gli-Sufu block = Gli-Sufu pathway antagonists, primary screen, luciferase luminescence, Sufu-KO-LIGHT cells, uHTS | Sufu-KO-LIGHT fibroblasts, Gli luciferase reporter luminescence | inhibition, % at 5 µM | 0.74% of 340,000 active;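 active means inhibition above about 55%, limit read from the data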
# TAG inh = inhibitors of triacylglycerol accumulation, primary screen, cell-based, uHTS, fluorescence, H9c2. 0.66% of 230,000 active. inhibition, % at 12.5 µM. AID 651582, 2012. H9c2 cells, Nile Red lipid (TAG) fluorescence; cells loaded with 200 µM oleic acid;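 active means pattern-corrected inhibition of lipid staining of at least 50% with the nuclear-stain viability signal not falling by more than 50%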
# Gli antag conf = Gli-SUFU pathway antagonists, confirmation, single concentration, luciferase luminescence, Sufu-KO-LIGHT cells. shares compounds with Gli-Sufu block. Gli luciferase reporter. 40% of 2,500 active. inhibition, % at 5 µM;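 active means mean inhibition at 5 µM reaching about 45%, limit read from the data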
# Gli cytotox = cytotoxicity in Sufu-KO-LIGHT cells, confirmation, cytotoxicity control for Gli-SUFU antagonist project, cell-based, ATP luminescence, single concentration; shares compounds with Gli-Sufu block; cytotoxicity, % at 5 µM; 32% of 2,500 active;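 active means mean cytotoxicity at 5 µM above about 25%, limit read from the data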;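 further: cells exposed to compound overnight for roughly 16 to 18 hours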
# Wnt3a cs = Wnt3a reporter signal inhibition, confirmation, counter-screen for Gli-SUFU antagonist project, Wnt-LIGHT cells, luminescence, single concentration. shares compounds with Gli-Sufu block. Wnt3a-driven luciferase reporter. inhibition, % at 6.25 µM. 20% of 2,500 active. AID 651995, 2013;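 active means mean inhibition above about 25%, limit read from the data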
# Numbers stand for hits; n = inactive; x = no result given. A selection: hits, their analogues and other compounds. The true share with any hit is near 1.8%.
SMILES,697 NFkB inh,iPSC survival up,Hep lipid drop,Jurkat NFkB inh,Gli-Sufu block,TAG inh,Gli antag conf,Gli cytotox,Wnt3a cs
COc1ccc(-c2nn(-c3ccccc3)cc2C=O)cc1[N+](=O)[O-],n,n,n,n,55,x,n,33,n
COc1ccc(C(=O)NC2CC3CCCC(C2)N3Cc2ccccc2)cc1OC (stereo not drawn),n,n,n,n,57,x,n,n,n
O=C(Nc1cccc(Cl)c1)c1nc[nH]c1C(=O)NCc1ccccc1,n,n,x,n,n,n,x,x,x
CC1=C(C(=O)Nc2cc(C(=O)NCCCOC(C)C)ccc2C)SCCO1,n,n,n,n,n,x,x,x,x
Cc1cccc(N2CCN(C(=O)CN3CCOc4ccccc43)CC2C)c1 (stereo not drawn),n,n,x,n,n,n,x,x,x
O=C(CNC(=O)c1ccc(Cl)cc1Cl)OCc1ccccc1,n,n,x,n,n,n,x,x,x
Cc1cc(N2CC(C)OC(C)C2)nc(C(C)C)n1 (stereo not drawn),n,n,n,n,n,n,n,n,n
COc1cc2c(cc1OC)C(C(=O)Nc1ccccc1N1CCN(C)CC1)C1c3ccccc3CCN1C2=O (stereo not drawn),n,n,n,n,56,n,n,n,n
CCCn1c(N)c(C(=O)CSc2nnc3ccccn23)c(=O)n(C)c1=O,n,n,x,n,n,n,x,x,x
Nc1c(Cl)cc(-c2csc(NC(CO)c3nc4ccccc4n3CCOCCO)n2)cc1Cl (stereo not drawn),n,n,x,n,n,n,x,x,x
CN(C)CCNC(=O)c1cccc2nc3cccc(F)c3nc12,x,n,x,x,n,n,x,x,x
Cc1onc(-c2c(F)cccc2Cl)c1C(=O)Nc1ccc(Cl)c(S(=O)(=O)N(C)C)c1,n,n,x,n,58,n,n,n,n
CC(C)(CO)NCC(O)Cn1cc(C=O)c2ccccc21 (stereo not drawn),n,n,n,n,n,n,n,n,n
c1ccc(CNc2c3c(nc4ncnn24)CCC3)cc1,n,n,n,n,n,n,x,x,x
O=C(CSc1nc2cc(Cl)ccc2s1)Nc1cccc(S(=O)(=O)N2CCOCC2)c1,n,n,n,n,n,x,x,x,x
COc1ccc(O)c(/C=N/NC(=O)c2ccc(CSc3nc(C)cc(C)n3)cc2)c1,n,n,n,n,62.8,n,48.4,n,41.3
CN(C1CCCCC1)S(=O)(=O)c1ccc(NC(=S)NC(=O)c2cccs2)cc1,n,n,x,n,63.0,x,n,n,n
O=C(CN(CC1CCCO1)C(=O)CCC(=O)Nc1nccs1)NCC1CCCO1 (stereo not drawn),n,n,x,n,n,n,x,x,x
Cc1csc(NC(=O)CSCC(=O)Nc2ccccc2)n1,n,n,n,n,98.9,n,n,n,n
Oc1ccccc1N1CCN(C(=S)Nc2ccc(SC(F)F)cc2)CC1,n,n,n,n,76,n,n,n,n
CCOC(=O)c1ccc2c(c1)n(CC)c(/C=C/Nc1ccccc1)[n+]2CC,n,n,x,n,n,x,53,34,n
Cn1c2ccccc2c(=O)c2c(=O)n(Cc3ccccc3)c(-c3ccc(F)cc3)nc21,n,n,n,n,n,n,x,x,x
CCN(CC)C(=O)CC(c1cc(OC)c(OC)c(OC)c1)c1c(OC)cc(OC)c2ccc(=O)oc12 (stereo not drawn),n,n,n,n,n,n,x,x,x
CC(C)c1nnc(NC(=O)CC(=O)Nc2ccccc2C(=O)O)s1,n,n,x,n,n,n,n,n,48
Cc1noc(C)c1COc1ccc(C(=O)OCC(=O)Nc2ccc(S(N)(=O)=O)cc2)cc1,n,n,x,n,n,n,x,x,x
SMILES,697 NFkB inh,iPSC survival up,Hep lipid drop,Jurkat NFkB inh,Gli-Sufu block,TAG inh,Gli antag conf,Gli cytotox,Wnt3a cs
OC(CSc1ccccc1)CN1CCN(c2cccc(Cl)c2)CC1 (stereo not drawn),x,n,x,x,n,n,n,n,n
COc1cc(C#Cc2c(-c3cncn3C)n(C)c3ccc(Br)cc23)cc(OC)c1,n,n,x,n,n,n,x,x,x
Cc1cccc(C)c1NC(=O)CN(C)CC(=O)N1CC(=O)Nc2ccccc21,n,n,x,n,n,n,x,x,x
Cc1onc(-c2ccccc2Cl)c1C(=O)N1CCCCCC1,n,n,n,n,59,x,n,n,n
Cc1ccc(NC(=O)c2cc(C)n(-c3cccc(C)c3)c2C)cc1,n,n,n,n,77,x,86,67,89
COc1ccc(C2CC(c3ccccc3)=NN2S(=O)(=O)c2ccc(C)cc2)c(OC)c1 (stereo not drawn),n,n,n,n,n,n,n,37.4,n
CCN1CCN(C(=O)C2CCCN(c3ncnc4c3nc3n4CCCCC3)C2)CC1 (stereo not drawn),n,n,n,n,n,x,n,n,n
Cc1c(N)cc(C(=O)N2CCOCC2)cc1[N+](=O)[O-],n,n,n,n,93,x,n,n,n
O=C(c1ccco1)N1CC2(CC(c3ccc(Cl)cc3)=NO2)CN1Cc1ccc(Br)cc1 (stereo not drawn),x,n,x,x,x,n,x,x,x
COc1cc(/C=N/NC(=O)c2ccncc2)ccc1OC(C)=O,n,n,n,n,58,x,n,n,n
COc1ccc(S(=O)(=O)N2CCCCC2)cc1NC(=O)CCOc1cc(C)ccc1C,n,n,x,n,n,n,x,x,x
Cn1c(C(=O)NC2CCCC2)cc2c(=O)n(C)c3ccccc3c21,x,n,x,x,99,n,n,n,n
Cc1cc2nnc(SCC(=O)NCc3cccs3)n2c2ccccc12,n,n,n,n,n,x,x,x,x
CCCCCCCCn1c(=O)c(C(=O)OC)c(N)c2ccccc21,n,n,n,n,67.5,n,n,n,27.8
O=C(c1ccc(=O)[nH]c1)N1CCN(S(=O)(=O)c2ccccc2)CC1,n,n,n,n,n,n,x,x,x
CCc1nc(SCC(=O)Nc2nnc(CC)s2)c2c(=O)n(C)c(=O)n(C)c2n1,n,n,n,n,n,n,x,x,x
COc1ccc(-c2cn3cc(Cl)ccc3n2)cc1OC,n,n,x,n,n,x,x,x,x
CCCc1nnc(NC(=O)CCC(=O)N2CCN(S(=O)(=O)c3ccc(C)cc3)CC2)s1,n,n,n,n,n,n,x,x,x
CCC/C(=N\NC(=O)c1csc(C)c1C)c1cccs1,n,n,n,n,n,n,x,x,x
Cc1onc(-c2c(F)cccc2Cl)c1C(=O)OCC(=O)Nc1cccc(S(=O)(=O)N(C)C)c1,x,n,x,x,n,n,n,n,n
C#Cc1ccc([C@H]2C=C(C(=O)N3CCN(Cc4ccc5c(c4)OCO5)CC3)O[C@@H](OCC)[C@@H]2CCCO)cc1,n,n,n,n,n,n,x,x,x
